Assay [1] has as its target T1, P2X purinoceptor 3 (Homo sapiens) (UniProt P56373).
T1 sequence (whole entry): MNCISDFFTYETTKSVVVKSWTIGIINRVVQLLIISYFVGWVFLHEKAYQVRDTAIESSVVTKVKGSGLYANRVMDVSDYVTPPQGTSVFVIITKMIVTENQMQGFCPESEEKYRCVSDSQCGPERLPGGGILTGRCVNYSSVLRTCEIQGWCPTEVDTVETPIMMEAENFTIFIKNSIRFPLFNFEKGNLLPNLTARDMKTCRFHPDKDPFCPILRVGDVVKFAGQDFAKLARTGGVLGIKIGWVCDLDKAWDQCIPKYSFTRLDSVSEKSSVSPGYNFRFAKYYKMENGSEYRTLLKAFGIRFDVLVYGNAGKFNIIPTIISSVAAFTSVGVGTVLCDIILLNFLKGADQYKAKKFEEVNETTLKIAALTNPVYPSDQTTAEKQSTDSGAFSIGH
In words: Antagonist activity at human P2X3R transfected in human 1321N1 cells assessed as inhibition of ATP-induced calcium influx relative to control. In kind it is cell-based. As to conditions: concentration not given here. The method in brief: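 1321N1 astrocytoma cells stably expressing human P2X1, P2X2, P2X3 or P2X4 receptor. Calcium influx was induced by ATP at the EC80 for each subtype. Results are given as IC50 (μM) or % inhibition at the indicated concentration.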

Assay [2] concerns the target T2, P2X purinoceptor 3 (Mus musculus) (UniProt Q3UR32).
T2 sequence (whole entry): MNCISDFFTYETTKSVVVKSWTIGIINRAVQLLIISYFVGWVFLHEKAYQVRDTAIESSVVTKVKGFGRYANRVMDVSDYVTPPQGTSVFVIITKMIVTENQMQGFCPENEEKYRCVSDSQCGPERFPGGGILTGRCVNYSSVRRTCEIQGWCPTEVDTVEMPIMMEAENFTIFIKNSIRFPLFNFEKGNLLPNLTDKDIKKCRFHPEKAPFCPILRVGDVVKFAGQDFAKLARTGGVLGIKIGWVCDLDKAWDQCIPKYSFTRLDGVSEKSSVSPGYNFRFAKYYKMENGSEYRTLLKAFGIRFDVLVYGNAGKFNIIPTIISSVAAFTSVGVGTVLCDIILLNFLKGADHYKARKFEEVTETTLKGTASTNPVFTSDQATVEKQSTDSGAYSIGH
Briefly: Antagonist activity at P2X3R in mouse TG sensory neurons assessed as inhibition of P2X3R agonist alpha,beta-meATP-induced current at 1 uM at -65 mV holding potential by whole cell voltage clamp method relative to control. The method in brief:
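Mouse trigeminal sensory neurons were recorded by whole-cell patch clamp. Test compound (0.001–10 μM) was applied before 10 μM α,β-meATP, and inhibition of the agonist-evoked P2X3 current was measured. IC50 was taken from concentration–inhibition curves. N = 5–6 cells.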

For another assay, the species on record is Homo sapiens. In words: Selectivity ratio of IC50 for human P2X4R transfected in human […] 1321N1 cells to IC50 for human transfected in human 1321N1 cells. Format: cell-based.
Assay [3] addresses T2, P2X purinoceptor 3 (Mus musculus). Briefly: Agonist activity at P2X3R in mouse TG sensory neurons assessed as induction of channel current at 1 uM at -65 mV holding potential by whole cell voltage clamp method relative to alpha,beta-meATP.

Each structure is given as a SMILES string.

The inhibition is the change of the read-out against control, counted positive when it falls.

On to `Nc1ncnc2c1ncn2[C@@H]1O[C@H](COP(=O)(O)OP(=O)(O)OP(=O)(O)O)[C@H]2OCO[C@H]21`, for which the values for the inhibition in assay [1] and in assay [2] were 8% and 25%, respectively.
Take `CC1(C)O[C@@H]2[C@H](O1)[C@@H](COP(=O)(O)OP(=O)(O)OP(=O)(O)O)O[C@H]2n1cnc2c(N)ncnc21`: in the assay listed under Homo sapiens, the Ratio IC50 was determined as 12. The Activity in assay [3] came out at 23%.

For the origin of these results see ChEMBL document CHEMBL4433213, “Investigation on 2',3'-O-Substituted ATP Derivatives and Analogs as Novel P2X3 Receptor Antagonists” (ACS Med Chem Lett, 2019).
